Screening results deposited in PubChem BioAssay by SRMLSC.
Ecoli WT growth: blocks growth of wild type E. coli BW25113; AID 552; inhibition, % at 10 µM; E. coli BW25113 growth inhibition, OD600; actives 0.05% (n = 20,000); in the data active means inhibition above about 40%;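 further: bacteria exposed to compound for 20 hours at 37 °C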
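Material: bacterial strain in a whole-cell growth screen; Amount: inoculum from a 1:1000 dilution of a 1.5 h subculture; Buffer or medium: LB plus kanamycin 50 µg/mL; Dosing: one dose, 10 µM final; Times: compound exposure of 20 h at 37 °C; Measured by: absorbance at 615 nm as a measure of bacterial growth.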
* = called active by the depositor. Only a sample is shown.

SMILES	Ecoli WT growth
Cc1c(O)c(CN2CCCC(C)C2)cc2c3c(c(=O)oc12)CCC3 (stereo not drawn)	5
N#C/C(=C\c1ccc[nH]1)S(=O)(=O)c1ccccc1	-9
O=c1n(-c2ccccc2)c(=O)n(Cc2ccccn2)n1Cc1ccccn1	-15
COc1ccc(S(=O)(=O)Nc2ccc(F)c(Cl)c2)cc1OC	1
CC(=O)c1cc(F)c(N2CCN(C(=O)Cc3ccccc3)CC2)cc1C	0
CCOc1ccc(NC2c3ccccc3C(=O)N2Cc2ccco2)cc1 (stereo not drawn)	10
O=C(Nc1ccc(N2CCN(C(=O)c3ccco3)CC2)c(Cl)c1)c1c(F)c(F)c(F)c(F)c1F	-7
CC1=NC(C(F)(F)F)(C(F)(F)F)C2=C(CC(C)(C)CC2=O)N1Cc1ccco1	-8
c1ccc(Cc2nn3c(-c4ccncc4)nnc3s2)cc1	-16
Cc1cn([C@H]2C=C[C@@H](CO)O2)c(=O)[nH]c1=O	2
CCCNC(=O)C1CCN(S(=O)(=O)c2ccc(Br)cc2)CC1	22
